In PMC4033650 (ACS Chemical Biology, 2014):
Where two headings read alike, the source gives them in different places. Positions of bridges follow the written chain, without caps; N, C: chain ends. Non-standard residues stand in square brackets, D forms with d. Residues, ends and D or L forms follow the SMILES beside them. *: point of attachment. Gly(octyl) = CCCCCCCC[C@H](N)C(=O)O; Octanoyl = CCCCCCCC(=O)*; Dab = NCC[C@H](N)C(=O)O

What was measured:
[1] = tested on: polymyxin-resistant clinical isolates of P. aeruginosa, A. baumannii, and K. pneumoniae; test: MIC screen against polymyxin-resistant Gram-negative clinical isolates; format: cell-based; settings: for MICs: polymyxin-resistant clinical isolates of P. aeruginosa, A. baumannii, K. pneumoniae
Summary of the method: (§1)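 Broth microdilution in cation-adjusted Mueller–Hinton broth. […] Plates were incubated 18–20 h at 37 °C. MIC was taken as the lowest concentration inhibiting visible growth.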

[2] = tested on: panel of ATCC and clinical isolates; test: MIC in the presence of Mg2+; format: cell-based; settings: addition of 16 mM of Mg2+; data not shown
Summary of the method: as §1

[3] = Plasma protein binding by equilibrium dialysis; format: in vitro ADME; settings: pooled healthy human plasma
human red blood cells = test: Hemolysis of human red blood cells; format: cell-based; settings: concentrations up to 32 mg/L
[4] = Nephrotoxicity in mice, kidney histopathology; format: in vivo, mouse; settings: subcutaneous, accumulated dose 105 mg/kg
Summary of the method: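 Mice (three groups, n = 3) received subcutaneous injections over 3–4 days to an accumulated 105 mg/kg of test compound or polymyxin B sulfate, with a saline control. Kidneys were formalin-fixed (10%) and sectioned through cortex, medulla and papilla, then stained and graded: grade 1 (mild tubular damage) = 1, grade 2 (severe, necrosis) = 4, grade 3 (cortical necrosis/infarction) = 10.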

[5] = tested on: polymyxin-resistant clinical P. aeruginosa isolate; test: MIC by broth microdilution, polymyxin-resistant P. aeruginosa isolate; format: cell-based, Pseudomonas aeruginosa
Summary of the method: (§2)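 Broth microdilution was run in cation-adjusted Mueller–Hinton broth in polypropylene plates. The inoculum was about 10^6 cfu/mL, mixed 1:1 with broth containing test compound (0 to 128 mg/L). Plates were incubated 18–20 h at 37 °C. MIC was the lowest concentration with no visible growth.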

[6] = tested on: polymyxin-susceptible P. aeruginosa ATCC 27853; test: MIC by broth microdilution, P. aeruginosa ATCC 27853; format: cell-based, Pseudomonas aeruginosa
Summary of the method: as §2

[7] = tested on: polymyxin-resistant clinical P. aeruginosa isolate; test: Static time-kill, polymyxin-resistant P. aeruginosa isolate; format: cell-based, Pseudomonas aeruginosa; settings: 32 mg/L
[8] = tested on: polymyxin-resistant clinical isolate of P. aeruginosa; test: Neutropenic mouse lung infection model; format: in vivo; settings: 24 h after single-dose treatment (40 mg/kg); inoculum 5.42 ± 0.54 log CFU/lung
Summary of the method: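 The model used neutropenic mice with lung infection, following the group's earlier protocol. One polymyxin-susceptible and one polymyxin-resistant P. aeruginosa strain were used. Lung bacterial burden was counted at 0 and 24 h after treatment.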

[9] = rats ref 23; cited from earlier work
purified LPS = test: Dansyl-polymyxin LPS displacement binding assay
Summary of the method: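 LPS was purified from bacteria, and its molar concentration was set by the purpald Kdo assay. Test compound binding to LPS was read as displacement of a synthetic dansyl-polymyxin probe, using the group's published protocol.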

[10] = Pharmacokinetics after single-dose intravenous administration in rats; settings: rat, in vivo
[11] = Tolerability after bolus dose in rats; format: in vivo, rat; settings: intravenous bolus, 0.75 mg/kg
[12] = Tolerability after bolus dose in mice; format: in vivo, mouse; settings: subcutaneous bolus, 40 mg/kg

With Polymyxin B [PMB] the MICs [1] was over 128 mg/L, the “increase in MICs on addition of Mg2+” value [2] was 16 fold and the “plasma protein binding (bound)” value [3] was about 51%. The “hemolysis of human red blood cells” value (human red blood cells) was “no detectable hemolysis” and the “histological grade of kidney lesions” value [4] was “grade 1”.

Molecule colistin has an MIC [5] of over 128 µg/mL, an MIC [6] of 1 µg/mL and an MICs [1] of over 128 mg/L. The “bacterial killing in time-kill” value [7] was “no killing was observed”, the “bacterial burden in the lungs” value [8] was 6.71 ± 0.46 log CFU/lung and the “hemolysis of human red blood cells” value (human red blood cells) was “no detectable hemolysis”. The half-life [9] was 1.24 h, the total clearance [9] was 5.2 mL/min/kg and the volume of distribution [9] was 0.496 L/kg.

With `CCCCCCCC[C@@H]1NC(=O)[C@@H](Cc2ccccc2)NC(=O)[C@H](CCN)NC(=O)[C@@H](NC(=O)[C@H](CCN)NC(=O)[C@@H](NC(=O)[C@H](CCN)NC(=O)CCCCCCC)[C@@H](C)O)CCNC(=O)[C@H]([C@@H](C)O)NC(=O)[C@H](CCN)NC(=O)[C@H](CCN)NC1=O` [FADDI-002] (Octanoyl-[Dab]T[Dab][Dab][Dab][dF][Gly(octyl)][Dab][Dab]T; lactam 4-C) the antimicrobial activity ([1]; panel of polymyxin-resistant Gram-negative clinical isolates) was “potent antimicrobial activity”, the “increase in MICs on addition of Mg2+” value [2] was at most 2 fold and the “higher LPS binding affinity compared to PMB and colistin” value (purified LPS) was “up to 27.1 fold”. The “bacterial burden in the lungs” value [8] was 4.75 ± 0.80 log CFU/lung, the Vd [10] was 0.195 to 0.313 L/kg and the clearance [10] was 0.66 to 1.3 mL/min/kg. For the same molecule, the half-life [10] was 2.77 to 3.4 h, the adverse effects [11] was “no adverse effects were observed” and the adverse effects [12] was “no adverse effects were observed”.
